Bioassay records as filed in PubChem BioAssay.
A selection: hits, their analogues and other compounds. The true share with any hit is near 1.7%.
HCV NS3 hel inh: HCV NS3 helicase inhibition | AID 1800 | inhibition, % at 10.9 µM | NS3 helicase DNA unwinding, Cy5 molecular beacon fluorescence | actives 0.56% (n = 290,000);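 active = inhibition above the mean of all tested compounds plus 3 SD, set per campaign, cut at about 35% in these data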
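assay system = NS3 helicase fragment of HCV | buffer or medium = MOPS pH 6.5, MgCl2, DTT, Tween20, BSA | timing = 60 min unwinding reaction at 25 °C after ATP addition | signal = Cy5 beacon fluorescence read at start and 1 h | read-out basis = % inhibition of unwinding | control set = low DMSO, high thioflavine S at 110 µM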
EBNA-1 inh: blocks EBNA-1 binding to DNA | EBNA-1 DNA binding, fluorescence polarization | inhibition, % at 14.8 µM | actives 0.34% (n = 300,000) | AID 1950; in the data active = inhibition above about 28%
core dimer inh: blocks dimerization of HCV core protein. TR-FRET GST/Flag-core106 dimerization, 1536-well. inhibition, % at 5 µM. actives 0.33% (n = 300,000);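 active = inhibition above the mean of all tested compounds plus 3 SD, set per screening campaign, cut at about 45% in these data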
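Assay system: GST-tagged and Flag-tagged HCV core protein residues 1-106 / Times: compound-protein-antibody incubation 4 h at 22.5 °C / Signal: time-resolved FRET, ex 340 nm, em 617 and 671 nm / Evaluation: % inhibition based on acceptor/donor emission ratio / Benchmarks: wells lacking GST-core106 and wells with excess unlabelled core106 / Repeats: singlicate, one well per compound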
MEX-5 binding: C. elegans MEX-5 TCR-2 RNA binding activity. MEX-5/FITC-TCR2 RNA binding, fluorescence polarization; hits give low values. activity score (negative = inhibition of binding), % at 10 µM. actives 0.38% (n = 300,000);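 active = inhibition past about -25% in most replicates, and total fluorescence under double the plate's negative control median, limit read from the data; inconclusive = replicates evenly split on the limit, or fluorescence at least double controls; inactive = too little inhibition in most replicates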
Target sequence (Q9XUB2 whole entry, looked up): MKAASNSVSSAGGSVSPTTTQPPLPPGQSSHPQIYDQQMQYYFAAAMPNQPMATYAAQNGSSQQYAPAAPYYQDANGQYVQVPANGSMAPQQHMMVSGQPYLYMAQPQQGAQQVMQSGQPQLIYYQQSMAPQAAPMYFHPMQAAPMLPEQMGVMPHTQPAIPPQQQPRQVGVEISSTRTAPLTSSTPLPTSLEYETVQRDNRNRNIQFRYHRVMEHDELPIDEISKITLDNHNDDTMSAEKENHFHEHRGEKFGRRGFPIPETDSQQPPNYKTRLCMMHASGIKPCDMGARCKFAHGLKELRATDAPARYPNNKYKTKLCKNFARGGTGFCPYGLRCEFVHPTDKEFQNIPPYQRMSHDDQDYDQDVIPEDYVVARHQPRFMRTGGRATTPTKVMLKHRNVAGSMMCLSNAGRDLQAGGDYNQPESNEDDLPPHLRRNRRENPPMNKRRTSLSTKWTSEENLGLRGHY
EBV gp42 block: inhibitors of Epstein-Barr virus glycoprotein 42. Q1HVG2. Fluorescence polarization binding assay, mP read-out. inhibition, % (tested at 21.74 µM). actives 0.42% (n = 220,000). AID 1085; in the data active = inhibition above about 50%
Target sequence (Q1HVG2 whole entry, looked up): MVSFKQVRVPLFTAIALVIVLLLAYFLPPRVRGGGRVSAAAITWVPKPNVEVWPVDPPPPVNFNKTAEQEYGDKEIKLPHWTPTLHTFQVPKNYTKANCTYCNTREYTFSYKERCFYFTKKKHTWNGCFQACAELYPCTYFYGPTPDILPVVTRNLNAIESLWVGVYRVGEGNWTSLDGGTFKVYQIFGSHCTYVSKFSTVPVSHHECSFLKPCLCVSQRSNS
ZTA counter: ZTA (EBV) inhibition in EBNA-1 counter-screen; P03206; ZTA-DNA binding, fluorescence polarization; inhibition, % at 11 µM; actives 0.15% (n = 320,000); AID 2234; in the data active = inhibition above about 33%
Of the large screens only hits and unclear results are named; the others gave an inactive call.

COc1ccc(/C=N/n2cnc3c([nH]c4ccc(Br)cc43)c2=O)cc1CN1CCOCC1	none
O=C(c1cc2ccccn2n1)N1CCCC1	none (no result: EBNA-1 inh, core dimer inh, MEX-5 binding, ZTA counter)
CCC1=NN2C(=N)/C(=C\c3cccn3-c3ccc(Br)cc3)C(=O)N=C2S1	EBV gp42 block 59 (no result: EBNA-1 inh, core dimer inh, ZTA counter)
O=C(OCCN1C(=O)c2cccc3c(N4CCOCC4)ccc(c23)C1=O)c1ccccc1Cl	MEX-5 binding inconclusive, EBV gp42 block 146
Cc1cc(C(=O)Nc2ccc(C)c(C)c2)n(-c2ccccc2)n1	none (no result: EBV gp42 block)
CC(Sc1nnc(CC(=O)Nc2ccccc2F)n1C)C(=O)Nc1nccs1 (stereo unspecified)	none (no result: EBV gp42 block)
O=C(Nc1ccccc1F)C1COc2ccccc2O1 (stereo unspecified)	none (no result: EBV gp42 block)
N#Cc1c(NC(=O)COC(=O)C2CC3C=CC2C3)oc(-c2ccccc2)c1-c1ccccc1 (stereo unspecified)	core dimer inh 69
COc1cccc2c1C(=O)c1c(O)c3c(c(O)c1C2=O)C[C@@](O)(C(C)=O)C[C@@H]3O[C@H]1C[C@H](N)[C@H](O)[C@H](C)O1	EBV gp42 block active (no result: EBNA-1 inh, core dimer inh, MEX-5 binding, ZTA counter)
COc1cccc(/C=N/n2c(N)c(S(=O)(=O)c3cccs3)c3nc4ccccc4nc32)c1OC	none
Cc1cc(-c2cccs2)c2c(N)c(C(=O)c3ccc4c(c3)OCO4)sc2n1	EBV gp42 block 132.5
COc1ccc(C(=O)/C=C/Nc2ccc([N+](=O)[O-])cc2C)cc1OC	MEX-5 binding -43.3
C#CCOCCOCCOCCNc1nc(N2CCN(C(=O)[C@H](Cc3cc4ccccc4[nH]3)n3cc([C@@H](N)C(C)CC)nn3)CC2)nc(N2CCN(C(=O)[C@H](Cc3cc4ccccc4[nH]3)n3cc([C@@H](N)Cc4ccc(O)cc4)nn3)CC2)n1 (stereo partly specified)	EBNA-1 inh 46, ZTA counter 55
Cc1ccc(C2C3=C(CCCC3=O)Nc3[nH]c(=S)[nH]c(=O)c32)cc1 (stereo unspecified)	EBV gp42 block 82.4
O=C1CSC(=S)N1/N=C/c1cc(Br)ccc1O	none (no result: EBV gp42 block)
O=C(CCl)Nc1c2c(nn1-c1ccccc1)CSC2	none (no result: EBV gp42 block)
O=C(NNC(=O)c1ccccc1[N+](=O)[O-])c1csc(N2CCOCC2)n1	MEX-5 binding -42 (no result: HCV NS3 hel inh, EBV gp42 block)
O=C(O)c1ccccc1NS(=O)(=O)c1ccc(NNC(=S)Nc2ccc(OC(F)F)cc2)c([N+](=O)[O-])c1	MEX-5 binding -42 (no result: EBNA-1 inh, core dimer inh, ZTA counter)
CCOc1ccc(C2OC34CCCCC3C(C#N)(C#N)C2(C#N)C(=N)O4)cc1OC (stereo unspecified)	MEX-5 binding -29
Cc1cccc2nc(CNC(=O)C3CCC(=O)N(Cc4ccccc4F)C3)cn12 (stereo unspecified)	none (no result: EBV gp42 block)
O=C(COC(=O)CNC(=O)c1cccc([N+](=O)[O-])c1)NCc1ccco1	none
O=C(CC(C(=O)O)c1ccc(Cl)cc1)c1ccc(Cl)c(Cl)c1 (stereo unspecified)	none (no result: EBV gp42 block)
CC(=O)Oc1ccc(N2C(=O)C3C(C2=O)C(C(=O)c2ccc(Cl)cc2)N2CCCC32)cc1 (stereo unspecified)	none
Cc1cccc(-n2c(=S)[nH]c3sc4c(c3c2=O)CCc2ccccc2-4)c1	none (no result: EBNA-1 inh, core dimer inh, ZTA counter)
COc1cc(NC(=O)CSc2ccccc2)c(C(=O)O)cc1OC	none
CC(OC(=O)c1cc(=O)[nH]c2ccccc12)C(=O)c1ccccc1 (stereo unspecified)	none
CC1=CC(=C2N=C(c3ccccc3)OC2=O)C=C(C)O1	MEX-5 binding -35
COc1ccc(N/C(=C(/C(Cl)=C(Cl)Cl)[N+](=O)[O-])n2nnc3ccccc32)cc1	MEX-5 binding -42.4
O=C(N1CCOCC1)N1CCC(n2nnc3cc(F)ccc32)CC1	MEX-5 binding -27
CCOc1ccc(-c2cc(C)n3nc(C(N)=O)cc3n2)cc1	core dimer inh 50
CCOC(=O)C1=C(C)OC(N)=C(C#N)C1c1ccc(O)c(OC)c1 (stereo unspecified)	MEX-5 binding -40
Nc1ccc(S(=O)(=O)NNC(=O)C(=O)NNc2ccccn2)cc1	MEX-5 binding -30.3
COc1ccc(C(=O)Nc2nc3ccc(OC)cc3s2)cc1	none (no result: EBNA-1 inh, core dimer inh, EBV gp42 block, ZTA counter)
CCN(CC)c1ccc(/C=C/c2nc3ccccc3s2)cc1	MEX-5 binding -32
COc1ccc(NC(=O)c2ccc(Cl)nc2)cc1S(=O)(=O)N1CCOCC1	none (no result: HCV NS3 hel inh, EBNA-1 inh, core dimer inh, MEX-5 binding, EBV gp42 block)
Cc1cccn2c(=O)c3cc(C#N)c(=NC(=O)c4ccccc4)n(Cc4ccco4)c3nc12	core dimer inh 46 (no result: HCV NS3 hel inh, EBV gp42 block)
S=c1[nH]c2ccccc2n2c(=S)[nH]nc12	MEX-5 binding -42 (no result: EBV gp42 block)
COc1ccc(-c2c(C#N)c(N)nc3sc(C(=O)c4ccc(C)cc4)c(N)c23)cc1	EBV gp42 block 74.6
COc1cc(C2C(C#N)=C(N)OC3=C2C(=O)CCC3)c([N+](=O)[O-])cc1OC (stereo unspecified)	MEX-5 binding -62.8, EBV gp42 block 83.1
Cn1nnnc1SCC(=O)Nc1ccccc1N1CCCCC1	EBV gp42 block 140
CC1(C)CC(=O)N(c2ccc(Cl)cc2Cl)C(=O)C1	none (no result: EBV gp42 block)
COc1cc(/C=C(/C#N)c2nc(-c3cc4ccccc4oc3=O)cs2)cc([N+](=O)[O-])c1O	EBV gp42 block 64 (no result: EBNA-1 inh, core dimer inh, MEX-5 binding, ZTA counter)
Cc1ccc(-n2[nH]c(C)c(C=Nc3ccc4[nH]c(=O)[nH]c4c3)c2=O)cc1	none
Cc1cc(C(=O)COC(=O)c2cc(Cl)c(O)c(Cl)c2)c(C)n1C	none (no result: HCV NS3 hel inh, EBNA-1 inh, core dimer inh, MEX-5 binding, EBV gp42 block)
COc1ccc2nc(NC(=O)c3cccc(-c4cc5ccccc5oc4=O)c3)sc2c1	EBNA-1 inh 44.3
CCc1ccccc1NC(=O)CN1CCN(CC(=O)NCc2ccc(Cl)cc2)CC1	none (no result: HCV NS3 hel inh, EBNA-1 inh, core dimer inh, MEX-5 binding, EBV gp42 block)
CC(=O)N1CCc2c(sc(NC(=O)C3CCCN3S(=O)(=O)c3cccs3)c2C(N)=O)C1 (stereo unspecified)	MEX-5 binding -35.4 (no result: HCV NS3 hel inh, EBV gp42 block)
COC(=O)c1ccc(C(=O)OC)c(NC(=S)N2CCC(C(N)=O)CC2)c1	none
O=C1Nc2ccc(Cl)cc2C12Nc1ccccc1-c1nnc(SCc3ccccc3F)nc1O2 (stereo unspecified)	EBV gp42 block 102
O=C1CCCC2=C1Sc1ccccc1N2	EBV gp42 block 65
Cn1c(=O)c(C(=O)COC(=O)c2cc(-c3ccco3)nc3ccccc23)c(N)n(CC2CC2)c1=O	core dimer inh 57
CC(=Nc1ccc(Br)cc1)c1sc2ccccc2c1O	MEX-5 binding -30
Nc1nccc(-c2cccs2)n1	none
Cc1cccc(S(=O)(=O)c2c(N)n(Cc3ccco3)c3nc4ccccc4nc23)c1	none
Cc1ccc(C)c(-n2c3nc(=O)[nH]c(=O)c-3cc3cc([N+](=O)[O-])ccc32)c1	EBV gp42 block 59 (no result: MEX-5 binding)
CCC(=O)Nc1nc(C)c(-c2csc(Nc3ccc(C(=O)O)cc3)n2)s1	none (no result: EBNA-1 inh, core dimer inh, EBV gp42 block, ZTA counter)
